TCR CD3 inh: inhibitors of human TCR-CD3 interaction; TAMRA-labeled TCR probe fluorescence, biochemical; inhibition, % at 9.4 µM; 0.37% of 360,000 active; AID 651800; in the data active means inhibition above about 19%;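 further: recombinant mutant TCR 2C K166C tagged with TAMRA read by polarization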
SIAE inh: human SIAE inhibition, primary screen; Q9HAT2; SIAE FP-Rh probe binding, fluorescence polarization; inhibition, % at 9.66 µM; 0.69% of 370,000 active;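 active means inhibition above a cutoff: mean of compounds within the control limits plus 3 SD of those, cut at about 17% in these data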
PRMT1 FP inh: inhibitors of human PRMT1; Q99873; recombinant PRMT1, activity-based probe fluorescence polarization; inhibition, % at 2.79 µM; 1.3% of 370,000 active;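 active means inhibition above about 21% made by adding two undisclosed values, limit read from the data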
HTRA1 inhibitor: HTRA1 (human) protease inhibition; Q92743; recombinant HTRA1, FP-rhodamine activity-based probe, fluorescence polarization; inhibition, % at 5.96 µM; 0.5% of 340,000 active; AID 504803; in the data active means inhibition above about 36%
Target sequence (Q92743 whole entry, looked up): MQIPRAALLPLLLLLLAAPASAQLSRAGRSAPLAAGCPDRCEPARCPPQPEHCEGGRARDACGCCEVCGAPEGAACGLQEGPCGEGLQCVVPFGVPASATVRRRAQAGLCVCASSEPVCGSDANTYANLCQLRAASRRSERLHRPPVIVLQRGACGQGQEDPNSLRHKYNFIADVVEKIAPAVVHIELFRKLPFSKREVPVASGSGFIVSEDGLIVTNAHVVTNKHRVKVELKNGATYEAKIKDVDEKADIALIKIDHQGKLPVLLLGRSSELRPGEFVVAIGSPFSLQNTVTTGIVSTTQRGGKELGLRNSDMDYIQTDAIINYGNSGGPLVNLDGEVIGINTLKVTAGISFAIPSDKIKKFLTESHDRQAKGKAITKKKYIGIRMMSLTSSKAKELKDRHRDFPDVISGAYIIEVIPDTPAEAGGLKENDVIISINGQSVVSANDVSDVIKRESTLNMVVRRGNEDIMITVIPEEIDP
rCAG RNA binder: r(CAG) repeat RNA binding; TO-PRO-1 dye displacement fluorescence; inhibition, % at 3 µM; 1.3% of 370,000 active;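 active means inhibition above the plate cutoff, the mean of all test compounds on that plate plus 3 SD, cut at about 35% in these data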;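 further: higher means more dye released from RNA so lower well fluorescence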
mABHD4 FP: inhibits mouse alpha/beta hydrolase domain 4. Q8VD66. purified mABHD4, FP-Rh probe fluorescence polarization. inhibition, % at 8.92 µM. 0.54% of 370,000 active. AID 720543;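 active means inhibition exceeding the mean over every tested compound plus 3 SD, cut at about 30% in these data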
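Assay system: mouse ABHD4 enzyme, wild type / Also added: fluorescent activity-based probe FP-Rh / Doses: single nominal dose of 8.92 µM, 0.89% DMSO final / Timing: 45 min compound pre-incubation plus 60 min probe step, 25 °C / Signal: FP readout, ex 525 nm / em 598 nm / Control set: S159A mutant/DMSO as 100%, compound-well median as 0%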
rCAG binder conf: r(CAG) RNA repeat binding, confirmation | shares compounds with rCAG RNA binder | TO-PRO-1 dye displacement fluorescence | inhibition, % at 3 µM | 70% of 4,300 active;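 active means inhibition above a per-plate cutoff, the mean inhibition of sample wells plus 3 SD, cut at about 35% in these data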;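 further: loss of TO-PRO-1 fluorescence as compound displaces dye from 1x1 AA loop RNA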
dCAG dye counter: disrupts DNA CAG TO-PRO-1 complex, flagging rCAG hits; 94% of 4,300 active; d(CAG) DNA oligo TO-PRO-1 dye displacement, fluorescence; shares compounds with rCAG RNA binder; inhibition, % at 3 µM;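 active means inhibition above its plate's cutoff, the mean test-well inhibition plus 3 SD, cut at about 4.8% in these data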;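 further: hits displace the dye from DNA and so lower well fluorescence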
Numbers stand for hits; – = inactive; · = no result given; ! = a repeat was not active. Most compounds without a hit are left out; they make up all but 3.5% or so of the library.

SMILES | TCR CD3 inh | SIAE inh | PRMT1 FP inh | HTRA1 inhibitor | rCAG RNA binder | mABHD4 FP | rCAG binder conf | dCAG dye counter
CC(C)(C)C1CCc2c(sc3nc(SCC(=O)O)nc(N)c23)C1 (stereo unspecified) | – | – | – | – | 36 | – | 42 | 10
CCCn1nnc(NC(=O)/C=C/c2ccco2)n1 | – | – | – | – | – | – | · | ·
Cc1ccc(C(=O)N(NC2=NS(=O)(=O)c3ccccc32)S(=O)(=O)c2ccc(C)cc2)cc1 | – | – | – | – | 64 | – | 44 | 13
O=C(O)COc1ccccc1/C=N/NC(=O)Cc1csc(Nc2cccc(C(F)(F)F)c2)n1 | – | – | – | · | 59 | – | 55 | 17
CCC(C(=O)Nc1cc(C(=O)O)ccc1C)c1ccccc1 (stereo unspecified) | – | – | – | – | – | – | · | ·
CC1=NN(c2ccccc2C(=O)O)C(=O)C1N=Nc1ccccc1 (stereo unspecified) | – | – | – | – | 44 | – | 40 | 10
CCN(CC)S(=O)(=O)c1cc(C(=O)Nc2ccccc2C(=O)O)ccc1OC | – | – | – | – | 37 | – | – | 6.6
COC(=O)[C@@]12CCCCC=C1N(CCc1ccc(Cl)cc1)C(=O)[C@H]2CC(=O)NCCc1ccccc1OC | · | – | – | · | – | – | · | ·
COc1cc(NS(=O)(=O)c2ccc(Nc3nc(-c4cccc([N+](=O)[O-])c4)cs3)cc2)nc(OC)n1 | – | – | – | – | 95 | – | 90 | 64
O=C(CSc1nnc(-c2ccncc2)n1-c1ccccc1)Nc1cccc2ccccc12 | · | – | – | · | – | – | · | ·
COc1ccc(-c2oc3cc(OC(C)=O)cc(OC(C)=O)c3c(=O)c2OC)cc1 | – | – | – | – | – | – | · | ·
O=C(NC(NC(=S)Nc1c(Cl)cccc1Cl)C(Cl)(Cl)Cl)c1cccc([N+](=O)[O-])c1 (stereo unspecified) | – | – | – | – | 47 | – | 36 | 16
COC(=O)c1ccc(N2NC(=O)/C(=C/c3cc(OC)c(OC)c(OC)c3)C2=O)cc1 | – | – | – | – | 65 | – | 61 | 20
Cc1ccc(C(=O)Nc2cccc(C(F)(F)F)c2)cc1NC(=O)c1c[nH]c2cc(C(F)(F)F)ccc2c1=O | – | – | – | – | – | – | · | ·
O=C(Nc1cc(S(=O)(=O)N2CCOCC2)ccc1O)c1ccc2c(c1)S(=O)(=O)c1ccccc1C2=O | – | – | 21.5 | – | 42.5 | – | 68.7 | 30.7
CCOC(=O)[C@@]12CCC3=C1N(CCC3)C(=O)[C@H](CC(=O)NCC13CC4CC(CC(C4)C1)C3)C2 | · | – | – | · | – | – | · | ·
CCCCN1CC(=O)N2[C@H](C[C@@]3(C)c4ccccc4N(S(=O)(=O)c4ccccc4)[C@@H]23)C1=O | · | – | – | · | – | – | · | ·
O=C(c1cc(Br)c(Br)s1)N1CCOCC1 | – | – | – | – | – | – | · | ·
Cc1ccc(/C(O)=C/C(=O)C(=O)NNC(=O)C(O)(c2ccccc2)c2ccccc2)cc1 | – | – | – | – | 46 | – | – | 13
Cc1ccc(S(=O)(=O)Nc2ccccc2-c2ccccc2NS(=O)(=O)c2ccc(C)cc2)cc1 | – | – | – | – | 74 | – | 89 | 59
C/C=C\C=C/C(=O)Nc1cccc(C2=NOC3(C2)C[C@H](C(N)=O)N(C(=O)CC)C3)c1 (stereo partly specified) | – | – | – | – | – | – | · | ·
O=S(=O)(c1ccc(Cl)s1)N1CCC(c2cn3ccccc3n2)CC1 | · | – | – | · | – | – | · | ·
CCCc1cc(=O)oc2cc(C)c(CN3CCCC3)c(O)c12 | – | – | – | – | 37 | – | – | 12
O=S1(=O)C=CCN1Cc1cn(Cc2cccc(Cl)c2)nn1 | · | – | – | · | – | – | · | ·
C=C(C)Cn1c(SCC(=O)N/N=C(\C)c2ccc([N+](=O)[O-])cc2)nnc1-c1ccc(Br)cc1 | · | – | – | · | – | – | · | ·
SMILES | TCR CD3 inh | SIAE inh | PRMT1 FP inh | HTRA1 inhibitor | rCAG RNA binder | mABHD4 FP | rCAG binder conf | dCAG dye counter
COC(=O)CNC(=O)CNC1(C(=O)NCCc2c[nH]c3ccccc23)CCCCC1 | · | – | – | · | · | – | · | ·
COc1ccc(Nc2ccc(C(N)=O)cc2[N+](=O)[O-])cc1 | – | – | – | – | – | – | · | ·
COc1ccc(C)c(NC(=O)[C@@H]2CCCN2S(=O)(=O)c2cccc3cccnc23)c1 | · | – | – | · | · | – | · | ·
CC1(C(=O)NS(=O)(=O)c2cccc(F)c2)CCN1C(=O)Cc1ccc(-c2ccccc2)cc1 (stereo unspecified) | – | – | – | · | 51 | – | 50 | 15
NC(=O)c1ccc(Nc2ccc([N+](=O)[O-])cc2[N+](=O)[O-])cc1 | – | – | – | – | – | – | · | ·
O=C(NNc1c(Cl)cc(Cl)cc1Cl)c1cccc([N+](=O)[O-])c1 | – | – | – | – | 37 | – | – | –
CCc1cc(=O)oc2cc(C)c(CN3CCCC3)c(O)c12 | – | – | – | – | 36 | – | – | 13
Cc1ccccc1S(=O)(=O)NC(=O)C1(C)CCN1C(=O)CC(c1ccccc1)c1ccccc1 (stereo unspecified) | – | – | – | · | 47.4 | – | – | 7.0
NS(=O)(=O)c1ccc(-c2ccc(/C=C3\C(=O)Nc4cc(Cl)ccc43)o2)cc1 | – | – | – | – | 46 | – | – | 21
C=CCN1C(=O)[C@@H](CC(=O)NCCc2ccccc2OC)[C@]2(C(=O)OC)CCCCC=C12 | · | – | – | · | – | – | · | ·
O=C(Nc1sc2c(c1C(=O)O)CCCC2)c1ccc(Cl)cc1 | – | – | – | – | 69 | – | 50 | 14
COc1ccccc1CN(Cc1cc2cc(C)ccc2[nH]c1=O)Cc1nnnn1Cc1ccco1 | – | – | – | – | – | – | · | ·
CCN1C(=O)CC(NCc2ccc3c(c2)OCO3)C1=O (stereo unspecified) | – | – | – | – | – | – | · | ·
COc1ccc2[nH]c(C)c(CCN(Cc3cccs3)C(=S)Nc3ccc(F)cc3)c2c1 | · | · | · | – | · | · | · | ·
NNC(=O)c1cccc(S(=O)(=O)Nc2cc(Cl)ccc2Cl)c1 | – | – | – | – | 64 | – | – | –
O=C(N/N=C/c1ccc([N+](=O)[O-])o1)c1cc(-c2cccc(Br)c2)nc2ccccc12 | – | – | – | – | 42.7 | – | 46.8 | 29.3
Cc1ccc(-n2c(=S)sc3c(=O)n(-c4ccccc4C)c(SCC(=O)O)nc32)cc1C | – | – | – | – | 41 | – | 68 | 28
Cc1cc(C(=O)O)ccc1-n1c(C)cc(C=C2C(=O)c3ccccc3C2=O)c1C | – | – | – | – | 42.8 | – | 41.1 | 11.1
NC(c1csc(NC(=O)Nc2ccccc2)n1)C1CCCCC1 (stereo unspecified) | – | – | – | · | 42 | – | – | 4.8
C[C@H](O)[C@@H]1CN2CCc3c([nH]c4c(-c5ccc6c(c5)OCO6)cccc34)[C@@H]2C[C@@H]1N(C)C(=O)Nc1ccccc1 | · | – | – | · | – | – | · | ·
CC1=CCC2C(=O)N(c3cccc(C(=O)N(C)C4CCCCC4)c3)C(=O)C2C1 (stereo unspecified) | – | – | – | – | – | – | · | ·
CCN1CCN(Cc2ccc(NC(=O)c3cc(NC(=O)C4=NN(c5ccccc5)C(=O)C4)cc(OC)c3)cc2C(F)(F)F)CC1 | – | – | – | – | 38! | – | – | 20
O=C(CSc1nnc(-c2ccccc2F)n1C1CC1)NC(=O)c1cccc([N+](=O)[O-])c1 | – | – | – | – | – | – | · | ·
CC(=C\c1ccccc1)/C=C1/SC(=S)N(C(C(=O)O)C(C)C)C1=O (stereo unspecified) | – | – | – | – | 69 | – | 63 | 25
